Test results taken from ChEMBL document CHEMBL1124266, “Stereoelectronic factors influencing the biological activity and DNA interaction of synthetic antitumor agents modeled on CC-1065” (J Med Chem, 1988).
The source made the active and inactive calls. The calls are words filed in the database; no cut-off is given here.

How the values were obtained:
L1210 = experiment: In vitro concentration required to inhibit 50% growth of murine L1210 leukemia cells; format: functional; conditions: Mus musculus, read-out: ID50 (the source's name)
Summary of the method: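 Mouse L1210 leukemia cells in RPMI 1634 with 5% fetal calf serum, 0.075% sodium bicarbonate, penicillin 0.1 mg/mL and streptomycin 50 μg/mL. Drug aliquots added to tubes, then cells at approximately 5 × 10³ cells/mL. Incubation 37 °C for 3 days; cell number by Coulter counter. ID₅₀ = nM concentration giving 50% growth inhibition.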

[1] = Lipophilic/hydrophilic partitioning (RP-TLC); format: ADME; conditions: 2:1 DMF-saline
Summary of the method: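 Reverse-phase TLC developed in 2:1 DMF–saline (0.9% NaCl). Plates scanned at 350 nm. R_f values averaged from two to four determinations.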

Nucleic Acid = experiment: Induced circular dichroism (ICD), expressed as molar ellipticity, in the presence of calf-thymus DNA; format: functional; conditions: Bos taurus
Summary of the method: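 Drug stock (1–4 mg/mL in DMA, DMF or DMSO) injected into calf-thymus DNA (11 × 10⁻⁵ M) in 0.01 M phosphate buffer pH 7.2. Final drug 0.85 × 10⁻⁵ M, base-to-drug ratio 13. Stood 24 h at room temperature before CD spectrum. Value is molar ellipticity at long-wavelength maximum, ca. 350 nm.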

P388 [2] = experiment: In vivo % increase in life span of treated animals (OD) over that of control mice bearing tumor, determined against P388 leukemia cells; format: functional, Mus musculus
Summary of the method: (§1)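 Male BDF1 mice inoculated ip with 10⁶ P388 cells (tumor passaged in DBA/2 females) on day 0. Drug ip on days 1, 5, 9 in 2% DMA, 10% Emulphor 620-P, water. Six mice per group. %ILS = (median death day treated / median death day untreated control − 1) × 100, at optimum dose. 30-day survivors counted as cured.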

[3] = Pseudo-first order rate constant at pH 3 followed spectrophotometrically; format: ADME
Summary of the method: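 Acid-catalyzed cyclopropyl ring opening in methanolic buffer at pH 3, tracked by loss of the 344–370 nm absorption band. Residual long-wavelength absorbance at 2 weeks subtracted. Rate from ln(A/A₀) vs time, linear for at least 2 half-lives. Drug 20–120 µM.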

P388 [4] = experiment: In vivo optimum dose given on days 1, 5, and 9 to mice implanted intraperitoneally with P388 leukemia cells; format: functional, Mus musculus
Summary of the method: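 P388 cells (10⁶/mouse) implanted ip into male BDF1 mice on day 0. Dosing ip on days 1, 5 and 9 in 2% DMA/10% Emulphor 620-P/water vehicle. Six mice per group. Optimum dose given in mg/kg per day, judged by increase in median life span.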

Mus musculus [5] = experiment: In vivo % increase in life span of treated animals (OD) over that of control mice bearing P388 leukemia; format: functional; summary of the method: as §1
Mus musculus [6] = experiment: In vivo optimum dose (OD), given on days 1, 5, and 9 to mice bearing P388 leukemia; format: functional
Summary of the method: (§2)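 P388 leukemia kept by serial passage in female DBA/2 mice. Male BDF1 mice were given 10^6 cells ip on day 0. Drug was given ip on days 1, 5 and 9 in 2% DMA/10% Emulphor 620-P/water, with six mice per group. Optimum dose was in mg/kg per day. %ILS came from the median day of death versus untreated tumor-bearing controls. Mice alive at 30 days were counted as cured.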

P388 [7] = experiment: In vivo % increase in life span of treated animals (OD) over that of control mice bearing tumor, determined against P388 leukemia cells; NA=no activity(<20% ILS); format: functional, organism-based; conditions: Mus musculus; summary of the method: as §2
[8] = Pseudo-first order rate constant at pH 3 followed spectrophotometrically; Stable; format: ADME

SMILES | IC50 (L1210) | Rf [1] | ICD (Nucleic Acid) | ILS (P388 [2]) | k [3] | OD (P388 [4]) | ILS (Mus musculus [5]) | OD (Mus musculus [6]) | ILS (P388 [7]) | k [8]
COc1c(O)ccc2cc(C(=O)N3CC4CC45C3=CC(=O)c3[nH]cc(C)c35)[nH]c12 (stereo unspecified) | 0.1 nM | 0.63 | 0.037 | 55% | 1e-05 | 0.05 mg/kg/day |  |  |  | 
CCCCCC(=O)Nc1ccc2nc(C(=O)N3CC4CC45C3=CC(=O)c3[nH]cc(C)c35)ccc2c1 (stereo unspecified) | 100 nM | 0.15 |  | 127% |  | 21 mg/kg/day |  |  |  | 
Cc1c[nH]c2c1C13CC1CN(C(=O)c1cc4ccccc4[nH]1)C3=CC2=O (stereo unspecified) | 0.2 nM | 0.45 | 0.036 | 90% | 1e-05 | 0.4 mg/kg/day |  |  |  | 
Cc1c[nH]c2c1C13CC1CN(C(=O)c1cc4ccccc4s1)C3=CC2=O (stereo unspecified) | 0.3 nM | 0.41 | 0.007 | 100% | 1.1e-05 | 0.8 mg/kg/day |  |  |  | 
CCCCCC(=O)N1CC2CC23C1=CC(=O)c1[nH]cc(C)c13 (stereo unspecified) | 3 nM | 0.35 | 0 | 100% | 8e-06 | 2 mg/kg/day |  |  |  | 
Cc1c[nH]c2c1C13CC1CN(C(=O)c1ccccn1)C3=CC2=O (stereo unspecified) | 10 nM | 0.76 | 0 | 69% | 1.2e-05 | 15 mg/kg/day |  |  |  | 
Cc1c[nH]c2c1C13CC1CN(C(=O)c1cc4cc(NC(=O)c5ccccc5)ccc4[nH]1)C3=CC2=O (stereo unspecified) | 0.07 nM | 0.43 | 0.036 | 82% |  | 0.05 mg/kg/day |  |  |  | 
Cc1c[nH]c2c1C13CC1CN(C(=O)c1cc4cc(NC(=O)c5cc6ccccc6[nH]5)ccc4[nH]1)C3=CC2=O (stereo unspecified) | 0.01 nM | 0.3 | 0.07 | 159% |  | 0.05 mg/kg/day |  |  |  | 
Cc1c[nH]c2c1C13CC1CN(C(=O)c1cc4cc(NC(N)=O)ccc4[nH]1)C3=CC2=O (stereo unspecified) | 0.6 nM | 0.89 | 0.047 | 65% | 1e-05 | 0.06 mg/kg/day |  |  |  | 
Cc1c[nH]c2c1C13CC1CN(C(=O)c1cc4ccccc4n1C)C3=CC2=O (stereo unspecified) | 10 nM |  | 0.003 |  | 1e-05 |  | 44% | 8 mg/kg/day |  | 
Cc1c[nH]c2c1C13CC1CN(C(=O)c1ccc4ccccc4c1)C3=CC2=O (stereo unspecified) | 7 nM | 0.46 | 0 | 73% |  | 6 mg/kg/day |  |  |  | 
COc1ccc2[nH]c(C(=O)N3CC4CC45C3=CC(=O)c3[nH]cc(C)c35)cc2c1 (stereo unspecified) | 0.01 nM | 0.47 | 0.022 | 95% | 1e-05 | 0.05 mg/kg/day |  |  |  | 
CC(=O)N1CC2CC23C1=CC(=O)c1[nH]cc(C)c13 (stereo unspecified) | 20 nM | 0.9 | 0 | 45% |  | 3 mg/kg/day |  |  |  | 
Cc1c[nH]c2c1C13CC1CN(C(=O)c1cc4cc(NC(=O)c5cc6cc(NC(N)=O)ccc6[nH]5)ccc4[nH]1)C3=CC2=O (stereo unspecified) | 0.3 nM |  | 0.075 | 121% |  | 0.1 mg/kg/day |  |  |  | 
Cc1c[nH]c2c1C13CC1CN=C3C=C2O (stereo unspecified) | 900 nM | 0.87 | 0 |  |  | 10 mg/kg/day |  |  | inactive | Stable
CCCCCCCCCC(=O)N1CC2CC23C1=CC(=O)c1[nH]cc(C)c13 (stereo unspecified) | 100 nM | 0.07 | 0 |  |  | 40 mg/kg/day |  |  | inactive | 
Cc1c[nH]c2c1C13CC1CN(C(=O)c1ccc[nH]1)C3=CC2=O (stereo unspecified) | 2 nM | 0.7 | 0.01 | 71% |  | 1 mg/kg/day |  |  |  | 
Cc1c[nH]c2c1C13CC1CN(C(=O)c1cc4cc(NC(=O)c5cc6cc(NC(=O)c7ccccc7)ccc6[nH]5)ccc4[nH]1)C3=CC2=O (stereo unspecified) | 0.01 nM | 0.3 | 0.033 | 77% |  | 0.1 mg/kg/day |  |  |  | 
Cc1c[nH]c2c1C13CC1CN(S(=O)(=O)c1ccccc1)C3=CC2=O (stereo unspecified) | 900 nM | 0.58 |  |  |  |  |  |  |  | 
Cc1c[nH]c2c1C13CC1CN(C(=O)c1ccccc1)C3=CC2=O (stereo unspecified) | 3 nM | 0.63 | < 0.001 | 71% | 9e-06 | 12 mg/kg/day |  |  |  | 
Cc1c[nH]c2c1C13CC1CN(C(=O)c1cc4cc(NC(=O)c5cc6ccccc6o5)ccc4[nH]1)C3=CC2=O (stereo unspecified) | 0.02 nM | 0.3 | 0.05 | 170% | 1e-05 | 0.05 mg/kg/day |  |  |  | 
Cc1c[nH]c2c1C13CC1CN(C(=O)c1ccc4ccccc4n1)C3=CC2=O (stereo unspecified) | 10 nM | 0.5 | 0.001 | 142% | 1.2e-05 | 6 mg/kg/day |  |  |  | 
Cc1c[nH]c2c1C13CC1CN(C(=O)c1cc4ccccc4o1)C3=CC2=O (stereo unspecified) | 0.04 nM |  | 0.006 |  | 1.1e-05 |  | 110% | 0.25 mg/kg/day |  | 
Cc1c[nH]c2c1C13CC1CN(C(=O)OC(C)(C)C)C3=CC2=O (stereo unspecified) | 300 nM | 0.35 | 0 |  | 5e-06 |  |  |  |  | 
Cc1c[nH]c2c1C13CC1CN(S(C)(=O)=O)C3=CC2=O (stereo unspecified) | 100 nM | 0.82 | 0 | 60% | 3e-06 | 25 mg/kg/day |  |  |  | 
Cc1c[nH]c2c1C13CC1CN(C(=O)c1ccc(NC(=O)c4ccccc4)cc1)C3=CC2=O (stereo unspecified) | 0.5 nM | 0.42 | 0.011 | 83% |  | 0.5 mg/kg/day |  |  |  | 
COc1c(O)c2c(c3cc(C(=O)N4CCc5c4c(O)c(OC)c4[nH]c(C(=O)N6C[C@H]7C[C@@]78C6=CC(=O)c6[nH]cc(C)c68)cc54)[nH]c13)CCN2C(N)=O [(+)-CC-1065] | 0.07 nM | 0.39 | 0.28 | 62% |  | 0.1 mg/kg/day |  |  |  | 
CC1=C(C(=O)N2CC3CC34C2=CC(=O)c2[nH]cc(C)c24)Cc2ccccc21 (stereo unspecified) | 30 nM | 0.39 | 0.004 |  |  | 17 mg/kg/day |  |  | inactive | 
